Here are results for two molecules from ChEMBL document CHEMBL3580644, “Synthesis of piperlongumine analogues and discovery of nuclear factor erythroid 2-related factor 2 (Nrf2) activators as potential neuroprotective agents” (J Med Chem, 2015).

Molecules are shown by their SMILES. Calls of active or inactive are those of the source. The calls are words filed in the database; no cut-off is given here.

Series [1] in a line: Antioxidant activity assessed as ABTS radical scavenging activity at 20 uM incubated for 30 mins by spectrophotometry. The series is classed as physicochemical. Conditions: 0.5 h.
Series [2] has as its system PC-12. The series is described as follows: Cytoprotection activity against H2O2-induced oxidative stress in rat PC12 cells assessed as TrxR1 activity at pre-incubated for 24 hrs before H2O2 exposure for 12 hrs by Escherichia coli Trx based assay. Format: functional, cell-based. Summed up:
(§1)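 Cellular TrxR activity: extract with 20 μg protein incubated 30 min at 37 °C in 100 mM Tris-HCl pH 7.4 containing 0.3 mM insulin, 660 μM NADPH, 3 mM EDTA, 4 μM E. coli Trx; stopped with 1 mM DTNB in 6 M guanidine-HCl pH 8.0; A412 minus Trx-free blank; % of DMSO control.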

Series [3] has as its system PC-12. The series is described as follows: Induction of antioxidant defense system in rat PC12 cells assessed as increase in TrxR activity level incubated for 24 hrs by Escherichia coli Trx based assay. The series is classed as functional, cell-based. The gist of the method: as §1
Series [4] has as its system PC-12. Description: Cytoprotection activity against H2O2-induced cytotoxicity in rat PC12 cells assessed as cell viability at 10 and 20 uM pre-incubated for 24 hrs before H2O2 exposure for 12 hrs by LDH release assay. Format: functional, cell-based. Background: LDH leaks from cells whose membrane has failed.
For series [5], the system named is PC-12. The series is described as follows: Cytoprotection activity against H2O2-induced cytotoxicity in rat PC12 cells assessed as cell viability at 20 uM pre-incubated for 24 hrs before H2O2 exposure for 12 hrs by MTT assay. The series is classed as functional, cell-based.
The subject of series [6] is PC-12. Description: Cytoprotection activity against 6-OHDA-induced cytotoxicity in rat PC12 cells assessed as cell viability at 10 and 20 uM pre-incubated for 24 hrs before 6-OHDA exposure for 12 hrs by LDH release assay. Format: functional, cell-based.
The nature of series [7]: Cytoprotection activity against 6-OHDA-induced cytotoxicity in rat PC12 cells assessed as cell viability at 10 and 20 uM pre-incubated for 24 hrs before 6-OHDA exposure for 12 hrs by MTT assay. Format: functional, PC-12. A general note: Tetrazolium assays rely on reduction of a dye to a coloured formazan, in cell work by metabolically active cells.
For series [8], the target named is T1, Nuclear factor erythroid 2-related factor 2 (Rattus norvegicus) (UniProt O54968).
T1 sequence (whole entry): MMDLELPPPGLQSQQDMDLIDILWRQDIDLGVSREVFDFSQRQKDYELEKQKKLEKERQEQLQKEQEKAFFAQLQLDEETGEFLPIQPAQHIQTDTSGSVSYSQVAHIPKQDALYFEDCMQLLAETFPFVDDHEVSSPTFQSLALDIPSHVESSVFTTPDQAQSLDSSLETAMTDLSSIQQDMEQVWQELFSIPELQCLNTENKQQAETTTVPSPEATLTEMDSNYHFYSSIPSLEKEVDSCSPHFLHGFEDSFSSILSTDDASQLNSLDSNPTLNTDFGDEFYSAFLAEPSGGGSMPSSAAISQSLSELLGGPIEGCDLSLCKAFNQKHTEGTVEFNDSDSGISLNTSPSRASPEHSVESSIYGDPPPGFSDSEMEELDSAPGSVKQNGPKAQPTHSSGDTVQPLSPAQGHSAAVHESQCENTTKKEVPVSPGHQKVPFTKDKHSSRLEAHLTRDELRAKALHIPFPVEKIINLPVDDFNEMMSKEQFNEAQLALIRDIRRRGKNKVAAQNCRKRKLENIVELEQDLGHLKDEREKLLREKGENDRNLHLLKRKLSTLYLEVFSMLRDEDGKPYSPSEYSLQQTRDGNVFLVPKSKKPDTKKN
Description: Induction of Nrf2-mediated antioxidant genes expression in rat PC12 cells assessed as increase in HO1 protein expression at 10 and 20 uM incubated for 20 hrs by Western blotting method. Format: cell-based. Conditions: PC-12. (In western blotting, separated proteins are transferred to a membrane and probed.)

The subject of series [9] is PC-12. Description: Cytoprotection activity against H2O2-induced oxidative stress in rat PC12 cells assessed as GSH level at pre-incubated for 24 hrs before H2O2 exposure for 12 hrs. The series is classed as functional, cell-based. Summed up:
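Total glutathione: cells extracted in KPE buffer (0.1% Triton X-100, 0.6% sulfosalicylic acid, 5 mM EDTA, 0.1 M PBS pH 7.5), sonicated on ice, centrifuged 3000 g 4 min at 4 °C; supernatant assayed enzymatically. PC12 cells 1×10^6 in 60-mm dishes, compound 24 h; stress lines add 500 μM H2O2 or 200 μM 6-OHDA 12 h.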

The subject of series [10] is PC-12. Description: Cytoprotection activity against 6-OHDA-induced cytotoxicity in rat PC12 cells assessed as cell viability at 10 and 20 uM pre-incubated for 24 hrs before 6-OHDA exposure for 12 hrs in presence of non-trageting shRNA by MTT assay. Format: functional, cell-based.
Series [11] relates to PC-12. The series is described as follows: Cytoprotection activity against H2O2-induced cytotoxicity in rat PC12 cells assessed as cell viability at 10 and 20 uM pre-incubated for 24 hrs before H2O2 exposure for 12 hrs in presence of shNrf2 by MTT assay. The series is classed as functional, cell-based.
Series [12] relates to PC-12. The series is described as follows: Induction of antioxidant genes expression in rat PC12 cells assessed as increase in HO1 mRNA level at 20 uM incubated for 6 hrs by qRT-PCR method. Format: functional, cell-based. The gist of the method:
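PC12 cells, 1×10^6 per 60-mm dish, 1 day, then 20 μM compound for 0, 3, 6 and 12 h; total RNA isolated, quantified by 260/280 absorbance; mRNA by real-time RT-PCR normalized to GAPDH; mean ± SD of three independent experiments versus 0 h.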

In series [13] the target is T1, Nuclear factor erythroid 2-related factor 2 (Rattus norvegicus). The series is described as follows: Induction of Nrf2-mediated antioxidant genes expression in rat PC12 cells assessed as increase in Trx1 protein expression at 10 and 20 uM incubated for 20 hrs by Western blotting method. Format: cell-based. To be noted: PC-12.
The test system of series [14] is PC-12. Description: Cytoprotection activity against 6-OHDA-induced cytotoxicity in rat PC12 cells assessed as cell viability at 20 uM pre-incubated for 24 hrs before 6-OHDA exposure for 12 hrs by MTT assay. Format: functional, cell-based.

`COc1ccc(/C=C/C(=O)N2CCCC2=O)cc1`: the Activity entry in series [1] is “Not Active”; in [7], 75%. Also, the outcome in [2], in [3], in series [4], in series [5], in series [6] and in series [8] was Active. Besides, the result in [9], in series [10], in series [12], in series [13] and in series [14] was Active. Moreover, the outcome in series [11] was inactive.

Turning to `COc1cc(/C=C/C(=O)N2CCCCC2=O)cc(OC)c1OC`, the Activity result is reported as “Not Active” in series [1] and 75% in [7]. The outcome in series [2], in [3], in series [4], in series [5], in series [6] and in [8] was Active. Besides, the result in series [9], in [10], in [12], in series [13] and in series [14] was Active. Besides, the result in [11] was inactive.
